Activity calls are given as the source filed them. No cut-off for these calls is given here.
What was measured:
[1] = molecular target: T1, Histone deacetylase 8 (Homo sapiens) (UniProt Q9BY41); assay: Inhibition of human recombinant HDAC8 using BML-KI-178 as substrate at 10 uM by spectrofluorometric analysis; details: TDE = time-dependent effect
T1 sequence (whole entry): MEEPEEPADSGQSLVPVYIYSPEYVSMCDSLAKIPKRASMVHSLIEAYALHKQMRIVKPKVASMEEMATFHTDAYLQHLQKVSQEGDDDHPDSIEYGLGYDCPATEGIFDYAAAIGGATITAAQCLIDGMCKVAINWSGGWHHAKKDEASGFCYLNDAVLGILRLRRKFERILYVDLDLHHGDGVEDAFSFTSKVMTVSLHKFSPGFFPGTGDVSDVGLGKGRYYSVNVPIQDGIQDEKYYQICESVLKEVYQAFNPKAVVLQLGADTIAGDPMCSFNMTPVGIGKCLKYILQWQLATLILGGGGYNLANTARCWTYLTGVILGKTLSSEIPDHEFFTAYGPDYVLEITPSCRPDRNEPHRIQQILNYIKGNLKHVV

Histone deacetylase 1 [2] = molecular target: T2, Histone deacetylase 1 (Homo sapiens, UniProt Q13547); assay: Inhibition of HDAC1 in human MDA-MB-231 cells assessed as inhibition of H4 deacetylation at 50 uM after 24 hrs by Western blot analysis; type: cell-based
T2 sequence (Q13547 whole entry): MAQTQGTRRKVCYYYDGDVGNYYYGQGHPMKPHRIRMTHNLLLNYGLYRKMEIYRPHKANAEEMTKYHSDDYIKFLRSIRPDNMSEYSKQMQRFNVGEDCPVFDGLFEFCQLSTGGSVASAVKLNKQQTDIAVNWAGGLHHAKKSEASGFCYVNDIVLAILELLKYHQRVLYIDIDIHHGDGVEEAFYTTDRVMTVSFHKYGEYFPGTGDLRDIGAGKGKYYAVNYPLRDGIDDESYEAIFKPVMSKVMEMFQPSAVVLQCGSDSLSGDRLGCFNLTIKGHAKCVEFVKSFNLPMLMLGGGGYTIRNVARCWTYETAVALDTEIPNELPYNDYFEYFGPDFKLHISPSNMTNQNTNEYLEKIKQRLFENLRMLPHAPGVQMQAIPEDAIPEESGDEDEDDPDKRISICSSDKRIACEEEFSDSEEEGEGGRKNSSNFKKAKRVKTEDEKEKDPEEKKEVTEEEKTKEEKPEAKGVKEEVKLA
Method in brief: (§1)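 MDA-MB-231 cells grown to 90% confluence in DMEM/10% FBS and treated with probes (50 µM final) or DMSO for 24 h at 37 °C, 5% CO2. Cells lysed in RIPA buffer with protease/phosphatase inhibitors, 25 µg total protein run on SDS-PAGE. Western blot with anti-acetyl histone H4, GAPDH as loading control; three independent experiments.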

[3] = molecular target: Histone deacetylase 3 (Homo sapiens) (UniProt O15379); assay: Inhibition of human recombinant HDAC3 using Boc-L-Lys (Ac)-AMC as substrate at 10 uM by spectrofluorometric analysis; details: TDE = time-dependent effect
Chain of Histone deacetylase 3 (Homo sapiens) (O15379 whole entry): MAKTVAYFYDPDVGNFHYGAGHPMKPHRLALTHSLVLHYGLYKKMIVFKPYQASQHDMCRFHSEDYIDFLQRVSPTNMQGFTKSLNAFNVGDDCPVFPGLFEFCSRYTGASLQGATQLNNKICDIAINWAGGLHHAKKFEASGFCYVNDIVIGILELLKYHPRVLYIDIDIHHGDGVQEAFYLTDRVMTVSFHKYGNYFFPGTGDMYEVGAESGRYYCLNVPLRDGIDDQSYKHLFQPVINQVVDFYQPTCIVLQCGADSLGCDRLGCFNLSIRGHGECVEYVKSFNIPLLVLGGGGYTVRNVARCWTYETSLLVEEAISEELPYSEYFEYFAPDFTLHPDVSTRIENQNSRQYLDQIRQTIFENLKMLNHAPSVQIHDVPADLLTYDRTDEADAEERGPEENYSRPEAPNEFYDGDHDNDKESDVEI

Histone deacetylase 2 [4] = molecular target: T3, Histone deacetylase 2 (Homo sapiens, UniProt Q92769); assay: Inhibition of HDAC2 in human MDA-MB-231 cells assessed as inhibition of H4 deacetylation at 50 uM after 24 hrs by Western blot analysis; type: cell-based; method in brief: as §1
T3 sequence (Q92769 whole entry): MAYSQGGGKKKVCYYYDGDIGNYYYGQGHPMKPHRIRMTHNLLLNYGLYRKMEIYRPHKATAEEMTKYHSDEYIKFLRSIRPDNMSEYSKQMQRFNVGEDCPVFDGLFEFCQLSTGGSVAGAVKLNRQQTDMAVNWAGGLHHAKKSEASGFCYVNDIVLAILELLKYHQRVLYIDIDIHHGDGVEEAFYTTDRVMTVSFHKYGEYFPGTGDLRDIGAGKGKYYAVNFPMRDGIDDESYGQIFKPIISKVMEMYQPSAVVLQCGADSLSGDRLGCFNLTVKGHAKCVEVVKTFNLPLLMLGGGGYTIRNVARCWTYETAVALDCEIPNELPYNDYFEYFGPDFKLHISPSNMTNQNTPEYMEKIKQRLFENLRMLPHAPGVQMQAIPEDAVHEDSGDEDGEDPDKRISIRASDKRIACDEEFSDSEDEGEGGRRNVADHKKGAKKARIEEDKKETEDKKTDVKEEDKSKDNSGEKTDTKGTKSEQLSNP

Histone deacetylase 2 [5] = molecular target: T3, Histone deacetylase 2; assay: Inhibition of human recombinant HDAC2 using Boc-L-Lys (Ac)-AMC as substrate preincubated with compound for 5 mins measured after 35 mins by spectrofluorometric analysis
Histone deacetylase 1 [6] = molecular target: T2, Histone deacetylase 1; assay: Inhibition of human recombinant HDAC1 using Boc-L-Lys (Ac)-AMC as substrate preincubated with compound for 3 hrs measured after 35 mins by spectrofluorometric analysis
Histone deacetylase 1 [7] = molecular target: T2, Histone deacetylase 1; assay: Inhibition of human recombinant HDAC1 using Boc-L-Lys (Ac)-AMC as substrate preincubated with compound for 5 mins measured after 35 mins by spectrofluorometric analysis
Histone deacetylase 2 [8] = molecular target: T3, Histone deacetylase 2; assay: Inhibition of human recombinant HDAC2 using Boc-L-Lys (Ac)-AMC as substrate preincubated with compound for 3 hrs measured after 35 mins by spectrofluorometric analysis
Histone deacetylase 2 [9] = molecular target: T3, Histone deacetylase 2; assay: Inhibition of human recombinant HDAC2 using Boc-L-Lys (Ac)-AMC as substrate preincubated with compound for 24 hrs measured after 35 mins by spectrofluorometric analysis
Histone deacetylase 2 [10] = molecular target: T3, Histone deacetylase 2; assay: Binding affinity to His-tagged human HDAC2 assessed as decrease in biotinylation of HDAC2 at 25 uM preincubated for 24 hrs measured after 1 hr by Western blot analysis in presence of five-fold molar excess of Trichostatin A

SMILES	inhibition [1]	inhibition (Histone deacetylase 1 [2])	inhibition [3]	inhibition (Histone deacetylase 2 [4])	IC50 (Histone deacetylase 2 [5])	IC50 (Histone deacetylase 1 [6])	IC50 (Histone deacetylase 1 [7])	IC50 (Histone deacetylase 2 [8])	IC50 (Histone deacetylase 2 [9])	Activity (Histone deacetylase 2 [10])
[N-]=[N+]=Nc1ccc(C(=O)Nc2cc(-c3ccccc3)ccc2N)cc1	tde	Active	tde	Active	–	–	–	–	–	–
[N-]=[N+]=Nc1cccc(COC(=O)NCc2ccc(C(=O)Nc3cc(-c4ccccc4)ccc3N)cc2)c1	tde	Active	tde	Active	3.8 µM	0.78 µM	3.8 µM	1 µM	0.32 µM	–
[N-]=[N+]=NCCC(=O)Nc1ccc(C(=O)Nc2cc(N=[N+]=[N-])ccc2N)cc1	tde	–	tde	–	–	–	–	–	–	Active
[N-]=[N+]=NCc1cc(N=[N+]=[N-])cc(C(=O)Nc2cc(-c3cccs3)ccc2N)c1	tde	Active	tde	Active	–	1.4 µM	5.6 µM	–	–	Active
Nc1ccc(-c2ccccc2)cc1NC(=O)c1ccc(CNC(=O)OCc2ccccc2)cc1	tde	–	tde	–	–	–	–	–	–	–
[N-]=[N+]=NCCOc1ccc(C(=O)Nc2cc(-c3ccccc3)ccc2N)cc1N=[N+]=[N-]	tde	Active	tde	Active	34 µM	2.7 µM	23 µM	6.5 µM	–	Active
Nc1ccc(-c2ccccc2)cc1NC(=O)c1ccccc1	tde	–	tde	–	1.2 µM	0.052 µM	0.41 µM	0.35 µM	0.14 µM	–
[N-]=[N+]=NCCOc1ccc(C(=O)Nc2cc(-c3cccs3)ccc2N)cc1N=[N+]=[N-]	tde	Active	tde	Active	17 µM	3.8 µM	18 µM	6.6 µM	–	Active
[N-]=[N+]=NCc1cc(COC(=O)NCc2ccc(C(=O)Nc3cc(-c4cccs4)ccc3N)cc2)cc(N=[N+]=[N-])c1	tde	Active	tde	Active	–	–	–	–	–	Active
[N-]=[N+]=Nc1ccc(C(=O)Nc2cc(-c3cccs3)ccc2N)cc1	tde	Active	tde	Active	–	–	–	–	–	–
[N-]=[N+]=NCc1cc(N=[N+]=[N-])cc(C(=O)Nc2cc(-c3ccccc3)ccc2N)c1	tde	Active	tde	Active	–	–	–	–	–	Active
[N-]=[N+]=NCc1cc(COC(=O)NCc2ccc(C(=O)Nc3cc(-c4ccccc4)ccc3N)cc2)cc(N=[N+]=[N-])c1	tde	Active	tde	Active	–	–	–	–	–	Active
